TRPC6 inh: mouse TRPC6 channel inhibitors, primary screen, cell-based, HEK293, membrane potential dye. Short transient receptor potential channel 6 (Mus musculus), Q61143. ACh-evoked depolarization; stronger effect = lower value. B-score at 10 µM. hit rate 1.1% among 310,000;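 active = B-score under library mean minus 3 SD, initial fluorescence not abnormally high, positive integrated signal ratio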;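 note: B-score derived from integrated fluorescence ratio over the kinetic read; more negative B-score means stronger inhibition of depolarization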
Target sequence (Q61143 whole entry, looked up): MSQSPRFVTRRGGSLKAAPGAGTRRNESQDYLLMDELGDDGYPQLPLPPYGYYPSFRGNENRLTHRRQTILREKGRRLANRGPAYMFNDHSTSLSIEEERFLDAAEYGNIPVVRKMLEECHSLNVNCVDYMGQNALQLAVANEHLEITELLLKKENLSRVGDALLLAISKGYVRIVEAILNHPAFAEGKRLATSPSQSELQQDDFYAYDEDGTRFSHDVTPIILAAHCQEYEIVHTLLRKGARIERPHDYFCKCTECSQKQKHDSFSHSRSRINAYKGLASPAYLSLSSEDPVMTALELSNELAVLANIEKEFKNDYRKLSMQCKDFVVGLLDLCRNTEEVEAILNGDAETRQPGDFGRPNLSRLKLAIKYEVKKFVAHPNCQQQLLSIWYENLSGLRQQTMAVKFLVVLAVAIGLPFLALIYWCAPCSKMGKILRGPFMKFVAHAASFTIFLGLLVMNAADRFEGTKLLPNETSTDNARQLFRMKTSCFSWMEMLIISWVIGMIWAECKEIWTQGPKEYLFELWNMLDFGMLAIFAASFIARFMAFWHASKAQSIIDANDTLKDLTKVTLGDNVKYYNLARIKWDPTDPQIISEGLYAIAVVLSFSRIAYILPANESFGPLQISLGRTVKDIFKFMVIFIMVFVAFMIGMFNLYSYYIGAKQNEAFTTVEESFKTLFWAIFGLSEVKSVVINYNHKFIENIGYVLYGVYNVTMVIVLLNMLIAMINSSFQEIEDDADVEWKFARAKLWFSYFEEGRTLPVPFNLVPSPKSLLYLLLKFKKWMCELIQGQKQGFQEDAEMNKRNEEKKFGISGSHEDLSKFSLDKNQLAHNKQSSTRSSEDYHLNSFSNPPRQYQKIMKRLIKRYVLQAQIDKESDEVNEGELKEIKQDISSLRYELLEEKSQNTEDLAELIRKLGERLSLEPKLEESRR
TRPC4 potent: positive allosteric modulators of TRPC4, primary screen, cell-based, mouse TRPC4beta, HEK293 mu-opioid, Fluo-4 calcium; DAMGO EC20, Fluo-4 Ca2+ flux; stronger effect = higher value; B-score at 10 µM; hit rate 0.42% among 310,000;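 active = B-score of calcium response area above 5 SD of library B-scores, with initial fluorescence ratio within 5 SD of library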;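 note: B-score of integrated fluorescence ratio over time as area under calcium response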
TRPC4 block: inhibitors of mouse TRPC4 channel, primary screen, Fluo4 calcium, HEK293 TRPC4beta/mu-opioid cells. B-score at 10 µM. DAMGO-evoked Fluo4 calcium flux; stronger effect = lower value. Short transient receptor potential channel 4 (Mus musculus), Q9QUQ5. hit rate 0.39% among 300,000;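 active = B-score over 3 SD under the library average, no early fluorescence shift, positive overall ratio signal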
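material = TRPC4beta/mu-opioid receptor HEK293 cell line | probe or stimulus = sequential submaximal and maximal DAMGO stimulation | compound dosing = one concentration per compound | measured by = Fluo4 Ca2+ flux fluorescence | evaluation = integrated fluorescence ratio relative to baseline, converted to per-well B score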
TRPC4 act: activators of mouse TRPC4 channel, primary screen, Fluo4 calcium, HEK293 TRPC4beta/mu-opioid cells. Short transient receptor potential channel 4 (Mus musculus), Q9QUQ5. Fluo4 calcium fluorescence; stronger effect = higher value. B-score at 10 µM. hit rate 0.49% among 310,000;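 active = B-score above 5 SD of library B-scores, and initial fluorescence ratio not above library mean plus 5 SD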;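 note: positive B-score marks a calcium rise read as TRPC4 activation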
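Assay system – TRPC4beta and mu-opioid receptor HEK293 stable cells · Measured by – Fluo4 fluorescence, kinetic · Schedule – dye loading 45 min room temperature, 110 s kinetic read · Read-out – B-scored integrated calcium fluorescence ratio · Controls – buffer and maximal DAMGO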
Kir21 inh: inhibitors of mouse Kir2.1 inward-rectifier potassium channel. Inward rectifier potassium channel 2 (Mus musculus), P35561. HEK293-Kir2.1, FluxOR thallium flux fluorescence; stronger effect = lower value. B-score at 10 µM. hit rate 0.85% among 310,000;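 active = fluorescence ratio B-score at or below minus 3 SD of library scores, with starting-brightness B-score within 2 SD, cut at about -4.2 in these data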;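 note: channel flux triggered by added potassium and thallium sulfate stimulus; B-score of peak minus minimum fluorescence over baseline after thallium stimulus; more negative B-score means stronger Kir2.1 block with less thallium influx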
TRPC6 act: mouse TRPC6 channel activators, primary screen, cell-based, HEK293, membrane potential dye. hit rate 0.13% among 310,000. HEK293-TRPC6 membrane potential dye fluorescence; stronger effect = higher value. AID 2550, 2010. B-score at 10 µM;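 active = B-score of the integrated fluorescence ratio above library mean plus 3 SD, and starting fluorescence ratio within library mean plus 5 SD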;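 note: higher score means more depolarization so channel activation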
TRPC4 spec 2: second check of whether TRPC6 inhibitors also affect mouse TRPC4. shares compounds with TRPC6 inh. hit rate 42% among 920. inhibition, % at 10 µM. AID 2776. HEK293 TRPC4/MOR, membrane potential dye fluorescence; channel activated by saturating DAMGO dose;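 active = compounds whose fluorescence signal differed from control wells by over 3 SD, either direction, in both duplicate plates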
TRPC4 spec: mouse TRPC4 modulation by TRPC6 hits, confirmation, selectivity assay for TRPC6 inhibitor project, cell-based, HEK293 TRPC4/mu-opioid, membrane potential dye. activity change, negative = inhibition, % at 10 µM. membrane potential fluorescence. hit rate 61% among 920. shares compounds with TRPC6 inh;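 active = rise or fall in signal beyond 3 SD of buffer-only wells in both replicate plates, either sign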;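 note: integrated kinetic ratio of fluorescence range over baseline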
HEK293 MPD ctr 2-1: nonspecific membrane potential effects, parental HEK293, confirmation, counter-screen for TRPC6 inhibitor project, cell-based, second counter screen; signal change vs control, % at 10 µM; AID 2779, 2010; parental HEK293 membrane potential dye fluorescence; maximal acetylcholine challenge after compound addition; shares compounds with TRPC6 inh; hit rate 31% among 920;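 active = membrane potential signal moving either way by over 3 SD of the maximum-effect control, in both duplicate plates, meaning non-specific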
HEK293 MPD ctr-1: membrane potential modulation in parental HEK293, confirmation, counter-screen for TRPC6 inhibitor project, cell-based | shares compounds with TRPC6 inh | parental HEK293 membrane potential dye fluorescence | membrane potential signal change, % at 10 µM | hit rate 60% among 920 | AID 2780, 2010;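 active = membrane potential signal shifting up or down by more than 3 SD of buffer-only wells, on both duplicate plates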
HEK293 MPD ctr-2: parental HEK293 membrane potential modulation, confirmation, counter-screen for TRPC6 modulator project, cell-based; shares compounds with TRPC6 inh; membrane potential dye fluorescence; membrane potential signal change, % at 10 µM; hit rate 51% among 2,400; AID 488924, 2010;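 active = membrane potential signal moves up or down beyond 5 SD from buffer-only wells, on both duplicate plates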
HEK293 MPD ctr 2-2: second check of TRPC6 modulator effects in parental HEK293 cells | hit rate 14% among 2,400 | shares compounds with TRPC6 inh | AID 488926 | inhibition, % at 10 µM | membrane potential dye fluorescence; after compound, maximal acetylcholine stimulation;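 active = membrane potential signal drops by more than 5 SD from the mean control signal, in both duplicate plates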;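 note: plate controls were acetylcholine ECmax control wells for no effect and buffer only wells for full effect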
TRPC4/MOR mod: TRPC4 modulation by TRPC6 hit compounds, confirmation, selectivity assay for TRPC6 modulator project, cell-based, HEK293 TRPC4/mu-opioid, membrane potential dye, mouse; shares compounds with TRPC6 inh; membrane potential fluorescence; percent change from control (negative = decrease, positive = increase), % at 10 µM; hit rate 69% among 2,400; AID 488927, 2010;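 active = membrane potential signal moved up or down beyond 5 SD of buffer control wells, in both duplicate plates, actives on both sides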;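 note: plate controls were assay buffer wells for no effect and DAMGO maximal-effect wells for full effect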
TRPC4 ctr inh 2: mouse TRPC4 off-target activity of TRPC6 modulators, second screen. shares compounds with TRPC6 inh. HEK293 TRPC4/mu-opioid, membrane potential dye fluorescence; stimulated with maximal-effect DAMGO. inhibition, % at 10 µM. hit rate 55% among 2,400. AID 488928;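 active = drop in membrane potential signal beyond 5 SD of the control wells in both duplicate plates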;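 note: TRPC4 counter screen for TRPC6 hits run under conditions tuned for TRPC6 not TRPC4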
TRPC6 inh conf: mouse TRPC6 channel inhibitors, confirmation, HEK293 cells, membrane potential dye, duplicate; hit rate 43% among 3,300; ACh-evoked depolarization; AID 488960, 2010; shares compounds with TRPC6 inh; inhibition, % at 10 µM;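 active = fluorescence ratio falls more than 5 SD below the full-stimulation control mean, in both duplicate runs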;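 note: integrated fluorescence ratio of peak minus minimum over baseline after agonist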
TRPC6 act conf: mouse TRPC6 channel activators, confirmation, HEK293 cells, membrane potential dye, duplicate. shares compounds with TRPC6 inh. hit rate 11% among 2,800. AID 488961, 2010. HEK293-TRPC6 membrane potential dye fluorescence, FDSS. activation, % at 10 µM;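 active = ratio signal rise beyond 5 SD above unstimulated control wells' mean, seen in both duplicate runs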;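 note: plate controls were buffer EC0 wells for no effect and acetylcholine ECmax response for full effect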
Active calls of the source: *; i = inactive; / = no result shown; + = active, no number. A selection: hits, their analogues and other compounds. The true share with any hit is near 3%.

SMILES | TRPC6 inh | TRPC4 potent | TRPC4 block | TRPC4 act | Kir21 inh | TRPC6 act | TRPC4 spec 2 | TRPC4 spec | HEK293 MPD ctr 2-1 | HEK293 MPD ctr-1 | HEK293 MPD ctr-2 | HEK293 MPD ctr 2-2 | TRPC4/MOR mod | TRPC4 ctr inh 2 | TRPC6 inh conf | TRPC6 act conf
Cc1ccc(N2C(=O)CSC2c2c(F)cccc2Cl)cc1 (stereo not drawn) | -12.1* | i | i | i | -0.89 | i | i | i | -26.0%* | i | / | / | / | / | 83.6%* | i
CCOC(=O)C1=C(COC(=O)COc2ccc(Br)cc2)NC(=O)NC1C (stereo not drawn) | i | i | i | i | -3.29 | i | / | / | / | / | / | / | / | / | / | /
CN(C)CCOC1c2ccccc2CSc2ccccc21 (stereo not drawn) | -7.76* | i | i | i | -0.31 | i | i | 5.7%* | 39.5%* | 6.8%* | / | / | / | / | 53.3%* | /
Cc1cc(-c2ccc(/C=N/n3cnnc3)o2)c(C)c([N+](=O)[O-])c1 | -5.98* | i | i | i | -0.41 | i | / | / | / | / | -221.0%* | 71.0%* | -44.0%* | 57.5%* | 48.0%* | i
COc1cccc(CN2CC(C(=O)NCCc3ccc(C)s3)CCC2=O)c1 (stereo not drawn) | i | i | i | i | 0.86 | i | / | / | / | / | / | / | / | / | / | /
CN(C)C=NCCn1c(N2CCOCC2)nc2c1c(=O)n(C)c(=O)n2C | -7.07* | i | i | i | -1.59 | i | / | / | / | / | -273.5%* | i | -44.5%* | 35.0%* | i | i
NC(N)=Nc1nc(-c2ccccc2)c2ccccc2n1 | -5.43* | i | i | i | -3.39 | i | / | / | / | / | -174.5%* | i | -30.0%* | 33.0%* | i | i
CC/C(CC(C)(C)c1ccccc1)=N\O | i | i | i | i | -1.05 | i | / | / | / | / | / | / | / | / | / | /
COc1ccc(CCNc2ncnc3[nH]ncc23)cc1OC | i | i | i | i | 1.65 | i | / | / | / | / | / | / | / | / | / | /
CCOC(=O)N1CCN(C(=O)COC(=O)CNC(=O)c2ccc(C)cc2)CC1 | i | i | i | i | 0.94 | i | / | / | / | / | / | / | / | / | / | /
CCOc1ccccc1N1CCN(S(=O)(=O)c2ccc(F)c(F)c2)CC1 | i | i | i | i | -1.3 | i | / | / | / | / | / | / | / | / | / | /
c1ccc(COc2ccccc2CNC23CC4CC(CC(C4)C2)C3)cc1 | -6.31* | i | i | i | -9.77* | 24.7* | / | / | / | / | 921.5%* | i | 196.5%* | 73.0%* | 65.0%* | 266.0%*
Clc1ccc(C[n+]2cc(-c3ccccc3)n3c2CCCCC3)c(Cl)c1 | -5.96* | i | -6* | 53* | -1.19 | i | / | / | / | / | 160.0%* | i | 84.0%* | 92.0%* | 54.0%* | /
O=C(Nc1ccccc1)c1ccccc1Oc1ccc(C(F)(F)F)cc1[N+](=O)[O-] | i | i | i | i | -3.78 | i | / | / | / | / | / | / | / | / | / | /
Cc1ccc2c(nc3s/c(=C\c4ccc(-c5ccccc5C(=O)O)o4)c(=O)n32)c1C | i | i | -8* | 189* | -9.77 | 77.5* | / | / | / | / | + | i | 408.5%* | i | i | 592.5%*
CCC(NC(=O)CCc1nnc(-c2cc(C)on2)o1)C12CC3CC(CC(C3)C1)C2 (stereo not drawn) | i | i | i | i | -1.94 | i | / | / | / | / | / | / | / | / | / | /
COc1ccc2cc(C(=O)N/N=C/c3sc4ccccc4c3O)ccc2c1 | i | i | i | i | -7.21 | 72.4* | / | / | / | / | 138.5%* | 108.5%* | 261.0%* | i | / | 38.5%*
Cc1cc(=O)oc2c(C)c(OCC(=O)NCCCN3CCCC3=O)ccc12 | -5.15* | i | i | i | 0.59 | i | / | / | / | / | -192.0%* | i | -27.5%* | i | i | i
O=C1C2CCCCC2C(=O)N1c1ccc(NC2CCN(Cc3ccccc3)CC2)c([N+](=O)[O-])c1 (stereo not drawn) | -6.35* | i | i | 43* | -0.83 | i | / | / | / | / | i | i | 14.5%* | 51.0%* | i | i
Cc1ccc(C)c(OC(=O)c2cccnc2Cl)c1C | -6.17* | i | i | i | -0.01 | i | / | / | / | / | i | i | i | i | i | i
O=C(COc1ccc(Br)cc1CNC1CCCCC1)NCCc1ccccc1 | -5.07* | i | i | i | -4.2 | i | / | / | / | / | 212.5%* | i | 41.0%* | 62.0%* | i | /

High-throughput results (PubChem BioAssay)
